From ChEMBL document CHEMBL1828575, “Design, synthesis and antiproliferative activities of biarylolefins based on polyhydroxylated and carbohydrate scaffolds” (Eur J Med Chem, 2011)
Calls of active or inactive are those of the source. The calls are words filed in the database; no cut-off is given here.

What was measured:
HCT-116 [1] = assay: Cytotoxicity against human HCT116 cells at 10^-6 M after 72 hrs by MTS assay; type: functional; details: HCT-116, 72 h, read-out: GI
Method in brief: (§1)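 Cells grown in RPMI with 10% fetal calf serum, penicillin, streptomycin and fungizone under 5% CO₂. Plated in 96-well plates and dosed 24 h later with compound in DMSO (1% final DMSO; controls got DMSO alone). After 72 h, MTS was added for 3 h at 37 °C and A490 read. Inhibition = (1 − OD treated/OD control) × 100, in triplicate.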

MCF7 [2] = assay: Cytotoxicity against human MCF7 cells at 10^-6 M after 72 hrs by MTS assay; type: functional; details: MCF7, 72 h, read-out: GI
HT-29 [3] = assay: Cytotoxicity against human HT-29 cells at 10^-6 M after 72 hrs by MTS assay; type: functional; details: HT-29, 72 h, read-out: GI; method in brief: as §1
PC-3 [4] = assay: Cytotoxicity against human PC3 cells at 10^-6 M after 72 hrs by MTS assay; type: functional; details: PC-3, 72 h, read-out: GI
Method in brief: (§2)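 Preliminary screen at 10^-5 and 10^-6 M. Cells were grown in RPMI with 10% fetal calf serum plus penicillin, streptomycin and fungizone under 5% CO₂, plated in 96-well plates, and dosed 24 h later from DMSO stocks (1% DMSO final, same in controls). After 72 h, MTS was added for 3 h at 37 °C and absorbance read at 490 nm. Inhibition was calculated as (1 − OD treated/OD control) × 100, in triplicate.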

[5] = Cytotoxicity against human HL60R cells at 10^-6 M after 72 hrs by MTS assay; type: functional; details: read-out: GI; method in brief: as §1
K562 [6] = assay: Cytotoxicity against human K562 cells at 10^-6 M after 72 hrs by MTS assay; type: functional; details: K562, 72 h, read-out: GI; method in brief: as §1
A549 [7] = assay: Cytotoxicity against human A549 cells at 10^-6 M after 72 hrs by MTS assay; type: functional; details: A549, 72 h, read-out: GI; method in brief: as §1
MIA PaCa-2 [8] = assay: Cytotoxicity against human MIAPaCa2 cells at 10^-5 M after 72 hrs by MTS assay; type: functional; details: MIA PaCa-2, 72 h, read-out: GI
HCT-15 [9] = assay: Cytotoxicity against human HCT15 cells at 10^-5 M after 72 hrs by MTS assay; type: functional; details: HCT-15, 72 h, read-out: GI; method in brief: as §1
HL-60 [10] = assay: Cytotoxicity against human HL60 cells at 10^-5 M after 72 hrs by MTS assay; type: functional; details: HL-60, 72 h, read-out: GI; method in brief: as §1
OVCAR-8 [11] = assay: Cytotoxicity against human OVCAR8 cells at 10^-5 M after 72 hrs by MTS assay; type: functional; details: OVCAR-8, 72 h, read-out: GI; method in brief: as §2
HCT-15 [12] = assay: Cytotoxicity against human HCT15 cells at 10^-6 M after 72 hrs by MTS assay; type: functional; details: HCT-15, 72 h, read-out: GI; method in brief: as §1
MCF7 [13] = assay: Cytotoxicity against human MCF7 cells at 10^-5 M after 72 hrs by MTS assay; type: functional; details: MCF7, 72 h, read-out: GI
SK-OV-3 [14] = assay: Cytotoxicity against human SKOV3 cells at 10^-6 M after 72 hrs by MTS assay; type: functional; details: SK-OV-3, 72 h, read-out: GI; method in brief: as §2
SF-268 [15] = assay: Cytotoxicity against human SF268 cells at 10^-6 M after 72 hrs by MTS assay; type: functional; details: SF-268, 72 h, read-out: GI; method in brief: as §2
SK-OV-3 [16] = assay: Cytotoxicity against human SKOV3 cells at 10^-5 M after 72 hrs by MTS assay; type: functional; details: SK-OV-3, 72 h, read-out: GI; method in brief: as §2
MIA PaCa-2 [17] = assay: Cytotoxicity against human MIAPaCa2 cells at 10^-6 M after 72 hrs by MTS assay; type: functional; details: MIA PaCa-2, 72 h, read-out: GI
HL-60 [18] = assay: Cytotoxicity against human HL60 cells at 10^-6 M after 72 hrs by MTS assay; type: functional; details: HL-60, 72 h, read-out: GI; method in brief: as §1
HCT-116 [19] = assay: Cytotoxicity against human HCT116 cells at 10^-5 M after 72 hrs by MTS assay; type: functional; details: HCT-116, 72 h, read-out: GI; method in brief: as §1
[20] = Cytotoxicity against human HL60R cells at 10^-5 M after 72 hrs by MTS assay; type: functional, HL-60; details: read-out: GI; method in brief: as §1
[21] = Cytotoxicity against human MDA231 cells at 10^-6 M after 72 hrs by MTS assay; type: functional; details: MDA-MB-231, 72 h, read-out: GI; method in brief: as §2
A549 [22] = assay: Cytotoxicity against human A549 cells at 10^-5 M after 72 hrs by MTS assay; type: functional; details: A549, 72 h, read-out: GI; method in brief: as §1
OVCAR-8 [23] = assay: Cytotoxicity against human OVCAR8 cells at 10^-6 M after 72 hrs by MTS assay; type: functional; details: OVCAR-8, 72 h, read-out: GI; method in brief: as §2
HT-29 [24] = assay: Cytotoxicity against human HT-29 cells at 10^-5 M after 72 hrs by MTS assay; type: functional; details: HT-29, 72 h, read-out: GI; method in brief: as §1
SF-268 [25] = assay: Cytotoxicity against human SF268 cells at 10^-5 M after 72 hrs by MTS assay; type: functional; details: SF-268, 72 h, read-out: GI; method in brief: as §2
[26] = Cytotoxicity against human MDA231 cells at 10^-5 M after 72 hrs by MTS assay; type: functional; details: MDA-MB-231, 72 h, read-out: GI; method in brief: as §2
Ovis aries = organism: Ovis aries; assay: Inhibition of sheep brain tubulin polymerization at 10 uM
Method in brief: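 Microtubule protein from sheep brain, purified by two assembly/disassembly cycles (37 °C/0 °C), in 100 mM MES pH 6.6, 1 mM EGTA, 0.5 mM MgCl₂. Compounds in DMSO were tested at a single concentration, with incubation at 37 °C for 10 min and then 0 °C for 5 min before measuring assembly rate, following a modified Guénard protocol.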

K562 [27] = assay: Cytotoxicity against human K562 cells at 10^-5 M after 72 hrs by MTS assay; type: functional; details: K562, 72 h, read-out: GI; method in brief: as §1
PC-3 [28] = assay: Cytotoxicity against human PC3 cells at 10^-5 M after 72 hrs by MTS assay; type: functional; details: PC-3, 72 h, read-out: GI; method in brief: as §2
[29] = Cytotoxicity against human NCI60 cells assessed as cellular growth at 10 uM after 48 hrs by SRB assay relative to untreated control; type: functional
Method in brief: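 NCI-60 panel lines grown in RPMI 1640 with 5% FBS and 2 mM L-glutamine. Plated at 5000–40,000 cells/well and preincubated 24 h at 37 °C, 5% CO₂, with time-zero plates fixed in TCA. Compounds, dissolved in DMSO and diluted in medium, were applied for 48 h. Cells were TCA-fixed (10% final for adherent, 16% for suspension) and stained with 0.4% SRB in 1% acetic acid. Dye was solubilised in 10 mM Tris base and read at 515 nm; growth was expressed as a percentage of untreated control.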

SMILES | inhibition of growth at 1 µM (HCT-116 [1]) | inhibition of growth at 1 µM (MCF7 [2]) | inhibition of growth at 1 µM (HT-29 [3]) | inhibition of growth at 1 µM (PC-3 [4]) | inhibition of growth at 1 µM [5] | inhibition of growth at 1 µM (K562 [6]) | inhibition of growth at 1 µM (A549 [7]) | inhibition of growth at 10 µM (MIA PaCa-2 [8]) | inhibition of growth at 10 µM (HCT-15 [9]) | inhibition of growth at 10 µM (HL-60 [10]) | inhibition of growth at 10 µM (OVCAR-8 [11]) | inhibition of growth at 1 µM (HCT-15 [12]) | inhibition of growth at 10 µM (MCF7 [13]) | inhibition of growth at 1 µM (SK-OV-3 [14]) | inhibition of growth at 1 µM (SF-268 [15]) | inhibition of growth at 10 µM (SK-OV-3 [16]) | inhibition of growth at 1 µM (MIA PaCa-2 [17]) | inhibition of growth at 1 µM (HL-60 [18]) | inhibition of growth at 10 µM (HCT-116 [19]) | Activity [29] | other results
COc1cc(C(=C(COC(C)=O)COC(C)=O)c2ccc3c(c2)OCO3)cc(OC)c1OC | 0% | 0% | 0% | 3% | 9% | 5% | 0% | 0% | 22% | 30% | 0% | 9% | 11% | 3% | 24% | 7% | 0% | 17% | 0% |  | inhibition of growth at 10 µM [20]: 24%; inhibition of growth at 1 µM [21]: 0%; inhibition of growth at 10 µM (A549 [22]): 12%; inhibition of growth at 1 µM (OVCAR-8 [23]): 0%; inhibition of growth at 10 µM (HT-29 [24]): 0%; inhibition of growth at 10 µM (SF-268 [25]): 20%; inhibition of growth at 10 µM [26]: 17%; tubulin polymerization inhibition call (active/not active) (Ovis aries): inactive; inhibition of growth at 10 µM (K562 [27]): 26%; inhibition of growth at 10 µM (PC-3 [28]): 13%
COc1cc(C(=C2O[C@@H]([C@H](O)CO)[C@H]3OC(C)(C)O[C@@H]23)c2cc(OC)c(OC)c(OC)c2)cc(OC)c1OC |  |  |  |  |  |  |  |  |  |  |  |  |  |  |  |  |  |  |  | 103% | 
COc1cc(C(=C(COC(C)=O)COC(C)=O)c2ccc3ccccc3c2)cc(OC)c1OC | 0% | 10% | 0% | 18% | 19% | 12% | 3% | 15% | 65% | 82% | 6% | 8% | 17% | 12% | 17% | 46% | 4% | 11% | 20% |  | inhibition of growth at 10 µM [20]: 41%; inhibition of growth at 1 µM [21]: 0%; inhibition of growth at 10 µM (A549 [22]): 45%; inhibition of growth at 1 µM (OVCAR-8 [23]): 0%; inhibition of growth at 10 µM (HT-29 [24]): 22%; inhibition of growth at 10 µM (SF-268 [25]): 81%; inhibition of growth at 10 µM [26]: 74%; tubulin polymerization inhibition call (active/not active) (Ovis aries): inactive; inhibition of growth at 10 µM (K562 [27]): 83%; inhibition of growth at 10 µM (PC-3 [28]): 62%
COc1cc(/C(=C2\O[C@@H]([C@H](O)CO)[C@H]3OC(C)(C)O[C@@H]23)c2ccc3ccccc3c2)cc(OC)c1OC |  |  |  |  |  |  |  |  |  |  |  |  |  |  |  |  |  |  |  | 96% | 
COc1cc(/C(=C2\O[C@@H]([C@H]3COC(C)(C)O3)[C@H]3OC(C)(C)O[C@@H]23)c2ccc3c(c2)OCO3)cc(OC)c1OC |  |  |  |  |  |  |  |  |  |  |  |  |  |  |  |  |  |  |  | 61% | 
COc1cc(/C(=C2\O[C@@H]([C@H](O)CO)[C@H]3OC(C)(C)O[C@@H]23)c2ccc3c(c2)OCO3)cc(OC)c1OC |  |  |  |  |  |  |  |  |  |  |  |  |  |  |  |  |  |  |  | 106% | 
COc1cc(/C(=C2/O[C@@H]([C@H](O)CO)[C@H]3OC(C)(C)O[C@@H]23)c2cccc([N+](=O)[O-])c2)cc(OC)c1OC | 0% | 4% | 4% | 1% | 6% | 0% | 8% | 0% | 6% | 10% | 0% | 10% | 14% | 10% | 17% | 16% | 0% | 11% | 0% |  | inhibition of growth at 10 µM [20]: 11%; inhibition of growth at 1 µM [21]: 0%; inhibition of growth at 10 µM (A549 [22]): 14%; inhibition of growth at 1 µM (OVCAR-8 [23]): 0%; inhibition of growth at 10 µM (HT-29 [24]): 4%; inhibition of growth at 10 µM (SF-268 [25]): 26%; inhibition of growth at 10 µM [26]: 0%; inhibition of growth at 10 µM (K562 [27]): 18%; inhibition of growth at 10 µM (PC-3 [28]): 23%
COc1cc(C(=C(CO)CO)c2ccc3c(c2)OCO3)cc(OC)c1OC |  |  |  |  |  |  |  |  |  |  |  |  |  |  |  |  |  |  |  |  | tubulin polymerization inhibition call (active/not active) (Ovis aries): inactive
